From ChEMBL document CHEMBL1150362, “Synthesis and in vitro evaluation of a library of modified endomorphin 1 peptides” (Bioorg Med Chem, 2008)
*1 amine or outer side, *2 acyl side, *3 side chain or, on linkers, in order; H or OH if unused. Where a SMILES comes first, the peptide text is derived from it. [ ]: non-standard residue; d: D form. The star is where a group is joined. ξ: configuration not given here. NH(β-D-Glc) = OC[C@H]1O[C@@H](N*)[C@H](O)[C@@H](O)[C@@H]1O; X1 = NC(=O)[C@H]1O[C@@H](N*)[C@H](O)[C@@H](O)[C@@H]1O; ξGly(nC16H33) = CCCCCCCCCCCCCCCCC(N)C(=O)O; Dmt = Cc1cc(O)cc(C)c1C[C@H](N)C(=O)O; ξGly(decyl) = CCCCCCCCCCC(N)C(=O)O; Suc = O=C(CCC(=O)[*:2])[*:1]; ξAoc(2) = CCCCCCC(N)C(=O)O

Key:
[1] = (§1) Apparent permeability from apical to basolateral side of the human Caco-2 membrane; assay type: ADME, cell-based
[2] = (§2) Metabolic stability assessed as half life in human Caco-2 cell homogenate; assay type: ADME, Colon; conditions: Caco-2 cell homogenate
Mu-type opioid receptor [3] = biological target: T1, Mu-type opioid receptor (Homo sapiens, UniProt P35372); test: Agonist activity at mu opioid receptor in human SHSY5Y cells assessed as inhibition of forskolin-stimulated cAMP production at 100 nM; assay type: functional, cell-based; set-up: scale not given: the % may be the effect or the level left; conditions: SH-SY5Y
How it was run: (§3)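 SH-SY5Y cells (endogenous mu and delta opioid receptors, passages 10-20) grown in 96-well plates to 80% confluence. Peptides applied in DMEM with 30 μM forskolin for 30 min at 37°C. Lysed cells read by cAMP enzyme immunoassay (TMB, 450 nm) against a 0-3.2 pmol standard curve, expressed relative to the maximal forskolin response. Three experiments in triplicate; IC50 from concentration-response curves.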

Mu-type opioid receptor [4] = biological target: T1, Mu-type opioid receptor; test: Displacement of [3H]DAMGO from mu opioid receptor in human SHSY5Y cells; assay type: cell-based, SH-SY5Y
How it was run: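 Intact SH-SY5Y cells in 24-well plates were pre-incubated in binding buffer (50 mM Tris pH 7.4, 2% BSA). Incubated with 100 pM [3H]DAMGO plus unlabelled competitor (7 concentrations, 10 pM-1 μM) for 60 min at 37°C. Nonspecific binding defined with 1 μM DAMGO. Cells washed, dissolved in 1 M NaOH and counted by scintillation. Triplicates on at least three plates; Ki from one-site competition fits.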

[5] = biological target: Delta-type opioid receptor (Rattus norvegicus, UniProt P33533); test: Displacement of […] from delta opioid receptor in rat brain membrane; assay type: cell membranes
Mu-type opioid receptor [6] = biological target: Mu-type opioid receptor (Rattus norvegicus, UniProt P33535); test: Displacement of [3H]DAMGO from mu opioid receptor in rat brain membrane; assay type: cell membranes
Rattus norvegicus = organism: Rattus norvegicus; test: Selectivity for rat mu opioid receptor over rat delta opioid receptor
How it was run: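 Ratio Kiδ/Kiμ, with both Ki values from competitive displacement binding on prepared rat brain P2 synaptosome membranes. The μ site was labelled with [3H]DAMGO. Ki values are given as mean ± SE, n = 3-4.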

Mu-type opioid receptor [7] = biological target: T1, Mu-type opioid receptor; test: Agonist activity at mu opioid receptor in human SHSY5Y cells assessed as inhibition of forskolin-stimulated cAMP production; assay type: functional, cell-based, SH-SY5Y; how it was run: as §3
Caco-2 [8] = test: as §1; assay type: ADME, cell-based
Caco-2 [9] = test: as §2; assay type: ADME, Colon; conditions: Caco-2

Delta-type opioid receptor, sequence (P33533 whole entry): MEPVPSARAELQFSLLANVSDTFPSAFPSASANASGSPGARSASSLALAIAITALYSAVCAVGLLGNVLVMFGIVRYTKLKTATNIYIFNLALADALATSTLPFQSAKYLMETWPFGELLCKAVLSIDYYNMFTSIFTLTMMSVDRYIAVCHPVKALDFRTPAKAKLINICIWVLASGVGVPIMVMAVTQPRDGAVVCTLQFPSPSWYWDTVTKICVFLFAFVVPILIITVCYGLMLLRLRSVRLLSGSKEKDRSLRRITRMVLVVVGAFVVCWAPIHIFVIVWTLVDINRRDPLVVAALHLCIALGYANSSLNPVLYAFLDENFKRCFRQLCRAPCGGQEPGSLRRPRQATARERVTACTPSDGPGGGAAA
T1 sequence (P35372 whole entry): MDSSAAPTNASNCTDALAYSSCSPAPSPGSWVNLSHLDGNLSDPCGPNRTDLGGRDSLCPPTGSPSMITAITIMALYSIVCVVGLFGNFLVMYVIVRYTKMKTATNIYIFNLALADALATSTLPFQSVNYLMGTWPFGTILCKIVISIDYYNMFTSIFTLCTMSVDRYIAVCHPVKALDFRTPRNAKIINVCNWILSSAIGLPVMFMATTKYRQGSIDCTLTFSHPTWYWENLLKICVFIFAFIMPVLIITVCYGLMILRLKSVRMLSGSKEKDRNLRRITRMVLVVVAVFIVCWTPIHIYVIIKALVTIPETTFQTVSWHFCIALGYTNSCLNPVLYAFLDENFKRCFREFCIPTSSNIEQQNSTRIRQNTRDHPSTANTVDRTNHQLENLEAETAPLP
Mu-type opioid receptor (Rattus norvegicus, UniProt P33535), sequence (P33535 whole entry): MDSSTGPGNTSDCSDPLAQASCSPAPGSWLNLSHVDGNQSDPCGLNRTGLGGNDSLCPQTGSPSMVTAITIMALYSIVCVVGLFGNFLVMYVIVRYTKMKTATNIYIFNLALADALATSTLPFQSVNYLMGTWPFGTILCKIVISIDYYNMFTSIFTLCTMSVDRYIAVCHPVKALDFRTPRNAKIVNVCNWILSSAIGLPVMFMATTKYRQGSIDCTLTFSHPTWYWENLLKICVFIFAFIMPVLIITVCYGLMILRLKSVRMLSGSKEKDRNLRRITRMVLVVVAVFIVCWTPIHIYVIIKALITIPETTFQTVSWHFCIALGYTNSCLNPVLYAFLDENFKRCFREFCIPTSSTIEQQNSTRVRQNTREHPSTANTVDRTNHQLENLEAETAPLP

Question: Which results are given for CCCCCCC(N)C(=O)N[C@@H](Cc1ccc(O)cc1)C(=O)N1CCC[C@H]1C(=O)N[C@@H](Cc1c[nH]c2ccccc12)C(=O)N[C@@H](Cc1ccccc1)C(=O)N[C@@H]1O[C@H](C(N)=O)[C@@H](O)[C@H](O)[C@H]1O (stereo partly drawn) (H-[ξAoc(2)]YPWF-X1)?
Answer: Papp A→B [1]: 1.62 ×10⁻⁶ cm/s; half-life [2]: 75 min; Activity (Mu-type opioid receptor [3]): 36.2%; Ki (Mu-type opioid receptor [4]): 148 nM

Question: For NC(=O)[C@H](Cc1ccccc1)NC(=O)[C@H](Cc1c[nH]c2ccccc12)NC(=O)[C@@H]1CCCN1C(=O)[C@H](Cc1ccc(O)cc1)NC(=O)CCC(=O)N[C@@H]1O[C@H](CO)[C@@H](O)[C@H](O)[C@H]1O, which Papp A→B [1] is on record?
Answer: Its Papp A→B is 0.545 ×10⁻⁶ cm/s.

Question: And the Ki [5]?
Answer: Its Ki is 6320 nM.

Question: And the Ki (Mu-type opioid receptor [6])?
Answer: Its Ki is 115 nM.

Question: And the half-life [2]?
Answer: Its half-life is 38 min.

Question: What about the Ratio Ki (Rattus norvegicus) of the same compound?
Answer: Its Ratio Ki is 55.

Question: What about the Ki (Mu-type opioid receptor [4]) of the same compound?
Answer: The Ki was 115 nM.

Question: With CCCCCCC(N)C(=O)N[C@@H](Cc1c(C)cc(O)cc1C)C(=O)N1CCC[C@H]1C(=O)N[C@@H](Cc1c[nH]c2ccccc12)C(=O)N[C@@H](Cc1ccccc1)C(N)=O (stereo partly drawn) (H-[ξAoc(2)][Dmt]PWF-NH2) as the compound, how does the Activity (Mu-type opioid receptor [3]) read?
Answer: The Activity was 84.3%.

Question: What about the IC50 (Mu-type opioid receptor [7]) of the same compound?
Answer: The IC50 was 0.32 nM.

Question: What about the Ki (Mu-type opioid receptor [4]) of the same compound?
Answer: Its Ki is 0.081 nM.

Question: With CCCCCC[C@@H](N)C(=O)N[C@@H](Cc1ccc(O)cc1)C(=O)N1CCC[C@H]1C(=O)N[C@@H](Cc1c[nH]c2ccccc12)C(=O)N[C@@H](Cc1ccccc1)C(N)=O as the compound, how does the half-life [2] read?
Answer: Its half-life is 23.8 min.

Question: And the Ki (Mu-type opioid receptor [4])?
Answer: The Ki was 2.92 nM.

Question: Which Papp A→B [1] does the source give for CCCCCCC(NC(=O)[C@H](Cc1ccccc1)NC(=O)[C@H](Cc1c[nH]c2ccccc12)NC(=O)[C@@H]1CCCN1C(=O)[C@H](Cc1ccc(O)cc1)NC(=O)CCC(=O)N[C@@H]1O[C@H](CO)[C@@H](O)[C@H](O)[C@H]1O)C(N)=O (stereo partly drawn) ({NH(β-D-Glc)-Suc}-YPWF[ξAoc(2)]-NH2) here?
Answer: The Papp A→B was 1.14 ×10⁻⁶ cm/s.

Question: What about the half-life [2] of the same compound?
Answer: The half-life was 33 min.

Question: What about the Ki (Mu-type opioid receptor [4]) of the same compound?
Answer: Its Ki is 266 nM.

Question: What does the source list for CCCCCCC(N)C(=O)N[C@@H](Cc1ccc(O)cc1)C(=O)N1CCC[C@H]1C(=O)N[C@@H](Cc1c[nH]c2ccccc12)C(=O)N[C@@H](Cc1ccccc1)C(N)=O (stereo partly drawn)?
Answer: Papp A→B [1]: 3.54 ×10⁻⁶ cm/s; Ki [5]: 1760 nM; Ki (Mu-type opioid receptor [6]): 2.86 nM; half-life [2]: 23.2 min; Activity (Mu-type opioid receptor [3]): 65.4%; IC50 (Mu-type opioid receptor [7]): 26.3 nM; Ratio Ki (Rattus norvegicus): 614; Ki (Mu-type opioid receptor [4]): 2.15 nM

Question: Which Papp A→B [1] does the source give for NC(=O)[C@H](Cc1ccccc1)NC(=O)[C@H](Cc1c[nH]c2ccccc12)NC(=O)[C@@H]1CCCN1C(=O)[C@@H](N)Cc1ccc(O)cc1 [ENDOMORPHIN-1] here?
Answer: The Papp A→B was 0.447 ×10⁻⁶ cm/s.

Question: Which half-life [2] does the source give for NC(=O)[C@H]1O[C@@H](NC(=O)[C@H](Cc2ccccc2)NC(=O)[C@H](Cc2c[nH]c3ccccc23)NC(=O)[C@@H]2CCCN2C(=O)[C@@H](N)Cc2ccc(O)cc2)[C@H](O)[C@@H](O)[C@@H]1O here?
Answer: Its half-life is 4.3 min.

Question: And the Activity (Mu-type opioid receptor [3])?
Answer: The Activity was 31.5%.

Question: And the Ki (Mu-type opioid receptor [4])?
Answer: Its Ki is 151 nM.

Question: With Cc1cc(O)cc(C)c1C[C@H](N)C(=O)N1CCC[C@H]1C(=O)N[C@@H](Cc1c[nH]c2ccccc12)C(=O)N[C@@H](Cc1ccccc1)C(N)=O (stereo in doubt; 13) [listing 1 of 2 here] as the compound, how does the Ratio Ki (Rattus norvegicus) read?
Answer: The Ratio Ki was 75.

Question: What does the source list for Cc1cc(O)cc(C)c1C[C@H](N)C(=O)N1CCC[C@H]1C(=O)N[C@@H](Cc1c[nH]c2ccccc12)C(=O)N[C@@H](Cc1ccccc1)C(N)=O (stereo in doubt)?
Answer: Papp (Caco-2 [8]): 0.196 ×10⁻⁷ cm/s; t1/2 (Caco-2 [9]): 5 min

Question: For CCCCCCCCCCC(NC(=O)[C@H](Cc1ccccc1)NC(=O)[C@H](Cc1c[nH]c2ccccc12)NC(=O)[C@@H]1CCCN1C(=O)[C@@H](N)Cc1ccc(O)cc1)C(N)=O (stereo partly drawn) (H-YPWF[ξGly(decyl)]-NH2), which Papp A→B [1] is on record?
Answer: The Papp A→B was 0.416 ×10⁻⁶ cm/s.

Question: For CCCCCCCCCCCCCCCCC(N)C(=O)N[C@@H](Cc1ccc(O)cc1)C(=O)N1CCC[C@H]1C(=O)N[C@@H](Cc1c[nH]c2ccccc12)C(=O)N[C@@H](Cc1ccccc1)C(N)=O (stereo partly drawn) (H-[ξGly(nC16H33)]YPWF-NH2), which Activity (Mu-type opioid receptor [3]) is on record?
Answer: The Activity was 48.4%.

Question: For CCCCCC[C@H](N)C(=O)N[C@@H](Cc1ccc(O)cc1)C(=O)N1CCC[C@H]1C(=O)N[C@@H](Cc1c[nH]c2ccccc12)C(=O)N[C@@H](Cc1ccccc1)C(N)=O, which half-life [2] is on record?
Answer: The half-life was 23.8 min.

Question: And the Ki (Mu-type opioid receptor [4])?
Answer: Its Ki is 3.02 nM.

Question: What does the source list for CCCCCCCCCCC(N)C(=O)N[C@@H](Cc1ccc(O)cc1)C(=O)N1CCC[C@H]1C(=O)N[C@@H](Cc1c[nH]c2ccccc12)C(=O)N[C@@H](Cc1ccccc1)C(N)=O (stereo partly drawn) (H-[ξGly(decyl)]YPWF-NH2)?
Answer: Papp A→B [1]: 1.24 ×10⁻⁶ cm/s; Ki [5]: 836 nM; Ki (Mu-type opioid receptor [6]): 14.8 nM; Activity (Mu-type opioid receptor [3]): 55.4%; Ratio Ki (Rattus norvegicus): 56; Ki (Mu-type opioid receptor [4]): 15.4 nM

Question: What does the source list for Cc1cc(O)cc(C)c1C[C@H](N)C(=O)N1CCC[C@H]1C(=O)N[C@@H](Cc1c[nH]c2ccccc12)C(=O)N[C@@H](Cc1ccccc1)C(N)=O (stereo in doubt; 13) [listing 2 of 2 here]?
Answer: Papp (Caco-2 [8]): 5.04 ×10⁻⁷ cm/s; Ki [5]: 5 nM; Ki (Mu-type opioid receptor [6]): 0.067 nM; t1/2 (Caco-2 [9]): 13.5 min; IC50 (Mu-type opioid receptor [7]): 0.43 nM; Ki (Mu-type opioid receptor [4]): 0.059 nM

Question: With CCCCCCC(NC(=O)[C@H](Cc1ccccc1)NC(=O)[C@H](Cc1c[nH]c2ccccc12)NC(=O)[C@@H]1CCCN1C(=O)[C@@H](N)Cc1ccc(O)cc1)C(N)=O (stereo partly drawn) (H-YPWF[ξAoc(2)]-NH2) as the compound, how does the Papp A→B [1] read?
Answer: Its Papp A→B is 0.823 ×10⁻⁶ cm/s.

Question: What about the half-life [2] of the same compound?
Answer: Its half-life is 3.5 min.

Question: And the Activity (Mu-type opioid receptor [3])?
Answer: The Activity was 15.9%.

Question: And the Ki (Mu-type opioid receptor [4])?
Answer: Its Ki is 121 nM.
